Values after ≈ are worked out from the molar mass of the structure shown. Active and inactive are the calls of the source. No cut-off for these calls is given here.
Tests used:
Staphylococcus aureus [1] = assay: Antibacterial activity against Staphylococcus aureus Cowan ATCC 12598 assessed as growth inhibition after 24 hrs by MTT assay; assay type: functional; conditions: Cowan ATCC 12598, 24 h
Outline: (§1)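 Starter cultures grown 24 h at 37 °C, 5% CO2, aerobic, then diluted in fresh medium to OD600 0.004. Twofold serial dilutions from 64 µg/mL, 24 h incubation. MTT (1 mg/mL solution) added, then 2 h at 37 °C. MIC = lowest concentration with no visible growth. Two independent experiments, each in triplicate.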

Staphylococcus aureus [2] = assay: Antibacterial activity against Staphylococcus aureus NCTC 6571 assessed as growth inhibition after 24 hrs by MTT assay; assay type: functional; conditions: NCTC 6571, 24 h; outline: as §1
[3] = Hemolytic activity in rat RBC assessed as hemoglobin release at 256 ug/mL after 1 hr by microplate reader analysis relative to control; assay type: ADME, cell-based, Erythrocyte; conditions: red blood cells (RBC), read-out: Activity
Outline: (§2)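 Rat RBCs (2% w/w) were exposed to compound for 1 h at 37 °C, 5% CO2, using twofold dilutions from 256 µg/mL. PBS served as the negative control and 1% w/v Triton X-100 as the 100% lysis control. After centrifugation (2000 rpm, 10 min), supernatant absorbance was read at 550 nm and expressed as % hemoglobin release relative to Triton. Assays were run in triplicate, averaged over blood from at least two rats.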

[4] = Antibacterial activity against biofilm-positive Staphylococcus epidermidis RP62A ATCC 35984 assessed as growth inhibition after 24 hrs by MTT assay; assay type: functional; conditions: ATCC 35984, 24 h
Outline: (§3)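 Starter cultures were grown 24 h at 37 °C, 5% CO2, aerobic, then diluted in fresh medium to OD600 0.004. Twofold serial dilutions started at 64 µg/mL. After 24 h of incubation, MTT (1 mg/mL solution) was added and plates were incubated 2 h more at 37 °C. MIC was taken as the lowest concentration with no growth. Two independent experiments were run, each in triplicate.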

[5] = Antibacterial activity against Streptococcus pyogenes serotype M3 assessed as growth inhibition after 24 hrs by MTT assay; assay type: functional; outline: as §3
Streptococcus pyogenes [6] = assay: Antibacterial activity against glossy colony producing Streptococcus pyogenes assessed as growth inhibition after 24 hrs by MTT assay; assay type: functional; outline: as §3
Streptococcus pyogenes [7] = assay: Antibacterial activity against Streptococcus pyogenes MGAS9429 assessed as growth inhibition after 24 hrs by MTT assay; assay type: functional; conditions: MGAS9429, 24 h; outline: as §3
Streptococcus pyogenes [8] = assay: Antibacterial activity against Streptococcus pyogenes serotype M24 assessed as growth inhibition after 24 hrs by MTT assay; assay type: functional; conditions: serotype M24, 24 h; outline: as §3
[9] = Antibacterial activity against Streptococcus pyogenes serotype M5 assessed as growth inhibition after 24 hrs by MTT assay; assay type: functional; outline: as §3
Staphylococcus aureus [10] = assay: Antibacterial activity against methicillin-resistant Staphylococcus aureus assessed as growth inhibition after 24 hrs by MTT assay; assay type: functional; outline: as §1
[11] = Hemolytic activity in rat RBC assessed as hemoglobin release at 128 ug/mL after 1 hr by microplate reader analysis; assay type: ADME, cell-based; conditions: erythrocyte; outline: as §2
[12] = test system: Staphylococcus epidermidis; assay: Antibacterial activity against biofilm-negative Staphylococcus epidermidis ATCC 12228 assessed as growth inhibition after 24 hrs by MTT assay; assay type: functional; conditions: ATCC 12228, 24 h; outline: as §3
[13] = Hemolytic activity in rat RBC assessed as hemoglobin release at 16 ug/mL after 1 hr by microplate reader analysis relative to control; assay type: ADME, cell-based, Erythrocyte; conditions: red blood cells (RBC), read-out: Activity; outline: as §2
Streptococcus pyogenes [14] = assay: Antibacterial activity against Streptococcus pyogenes serotype M1T1 assessed as growth inhibition after 24 hrs by MTT assay; assay type: functional; conditions: serotype M1T1, 24 h; outline: as §3
[15] = Antibacterial activity against Streptococcus pyogenes serotype M2 assessed as growth inhibition after 24 hrs by MTT assay; assay type: functional; outline: as §3
Streptococcus pyogenes [16] = assay: Antibacterial activity against Streptococcus pyogenes serotype T5 assessed as growth inhibition after 24 hrs by MTT assay; assay type: functional; conditions: serotype T5, 24 h; outline: as §3
Streptococcus pyogenes [17] = assay: Antibacterial activity against Streptococcus pyogenes JRS75 assessed as growth inhibition after 24 hrs by MTT assay; assay type: functional; conditions: JRS75, 24 h; outline: as §3
[18] = Hemolytic activity in rat RBC assessed as hemoglobin release at 32 ug/mL after 1 hr by microplate reader analysis relative to control; assay type: ADME, cell-based, Erythrocyte; conditions: red blood cells (RBC), read-out: Activity; outline: as §2
[19] = test system: Staphylococcus epidermidis; assay: Antibacterial activity against Staphylococcus epidermidis ATCC 12228 assessed as cell surface wrinkling at 1 ug/mL after 1 hr by scanning electron microscopic analysis; assay type: functional, organism-based
Outline: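 S. epidermidis ATCC12228 grown 4 h at 37 °C, aerobic, to OD600 0.2. Cells washed in PBS pH 7.4 and resuspended to OD600 1.0. Treated with 1 µg/mL for 1 h at 37 °C, then diluted twofold. Washed, fixed overnight at 4 °C in 2.5% glutaraldehyde/PBS, dehydrated through graded ethanol, vacuum-dried, Pd-Au coated and imaged by SEM. Compared against untreated cells.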

Streptococcus pyogenes [20] = assay: Ratio of gramicidin D MIC to compound MIC for Streptococcus pyogenes MGAS9429; assay type: functional
Streptococcus pyogenes [21] = assay: Ratio of gramicidin D MIC to compound MIC for glossy colony producing Streptococcus pyogenes; assay type: functional
Staphylococcus aureus [22] = assay: Ratio of gramicidin D MIC to compound MIC for Staphylococcus aureus NCTC 6571; assay type: functional
[23] = test system: Staphylococcus epidermidis; assay: Ratio of gramicidin D MIC to compound MIC for biofilm-negative Staphylococcus epidermidis ATCC 12228; assay type: functional
Staphylococcus aureus [24] = assay: Ratio of gramicidin D MIC to compound MIC for Staphylococcus aureus Cowan ATCC 12598; assay type: functional

SMILES	MIC (Staphylococcus aureus [1])	MIC (Staphylococcus aureus [2])	hemolysis at 1 h, 256 ug/mL [3]	MIC [4]	MIC [5]	MIC (Streptococcus pyogenes [6])	MIC (Streptococcus pyogenes [7])	MIC (Streptococcus pyogenes [8])	MIC [9]	MIC (Staphylococcus aureus [10])	Activity [11]	MIC [12]	hemolysis at 1 h, 16 ug/mL [13]	MIC (Streptococcus pyogenes [14])	MIC [15]	MIC (Streptococcus pyogenes [16])	MIC (Streptococcus pyogenes [17])	also measured
CCCCCCSC[C@H]1O[C@H](O[C@H]2[C@H](O[C@@H]3O[C@H](CSCCCCCC)[C@@H](O[C@H]4O[C@@H](CN)[C@@H](O)[C@H](O)[C@H]4N)[C@H]3O)[C@@H](O)[C@H](N)C[C@@H]2N)[C@H](N)[C@@H](O)[C@@H]1O	64 µg/mL (≈ 78.4 µM)	32 µg/mL (≈ 39.2 µM)	3.4%	16 µg/mL (≈ 19.6 µM)	4 µg/mL (≈ 4.9 µM)	8 µg/mL (≈ 9.8 µM)	8 µg/mL (≈ 9.8 µM)	8 µg/mL (≈ 9.8 µM)	8 µg/mL (≈ 9.8 µM)	> 64 µg/mL	Toxic	8 µg/mL (≈ 9.8 µM)	0%	16 µg/mL (≈ 19.6 µM)	8 µg/mL (≈ 9.8 µM)	4 µg/mL (≈ 4.9 µM)	8 µg/mL (≈ 9.8 µM)	
CCCCCCCCCCCCCCCCSC[C@H]1O[C@H](O[C@H]2[C@H](O[C@@H]3O[C@H](CO)[C@@H](O[C@H]4O[C@@H](CN)[C@@H](O)[C@H](O)[C@H]4N)[C@H]3O)[C@@H](O)[C@H](N)C[C@@H]2N)[C@H](N)[C@@H](O)[C@@H]1O	64 µg/mL (≈ 74.8 µM)	64 µg/mL (≈ 74.8 µM)		64 µg/mL (≈ 74.8 µM)	32 µg/mL (≈ 37.4 µM)	32 µg/mL (≈ 37.4 µM)	32 µg/mL (≈ 37.4 µM)	32 µg/mL (≈ 37.4 µM)	64 µg/mL (≈ 74.8 µM)	64 µg/mL (≈ 74.8 µM)		32 µg/mL (≈ 37.4 µM)	33.8%	> 64 µg/mL	16 µg/mL (≈ 18.7 µM)	8 µg/mL (≈ 9.34 µM)	8 µg/mL (≈ 9.34 µM)	hemolysis at 1 h, 32 ug/mL [18]: 100%
CCCCCCCCSC[C@H]1O[C@H](O[C@H]2[C@H](O[C@@H]3O[C@H](CSCCCCCCCC)[C@@H](O[C@H]4O[C@@H](CN)[C@@H](O)[C@H](O)[C@H]4N)[C@H]3O)[C@@H](O)[C@H](N)C[C@@H]2N)[C@H](N)[C@@H](O)[C@@H]1O	4 µg/mL (≈ 4.59 µM)	4 µg/mL (≈ 4.59 µM)	62.5%	2 µg/mL (≈ 2.29 µM)	2 µg/mL (≈ 2.29 µM)	2 µg/mL (≈ 2.29 µM)	4 µg/mL (≈ 4.59 µM)	2 µg/mL (≈ 2.29 µM)	2 µg/mL (≈ 2.29 µM)	8 µg/mL (≈ 9.17 µM)	Toxic	2 µg/mL (≈ 2.29 µM)	0.8%	2 µg/mL (≈ 2.29 µM)	2 µg/mL (≈ 2.29 µM)	2 µg/mL (≈ 2.29 µM)	2 µg/mL (≈ 2.29 µM)	Activity [19]: Active; Ratio (Streptococcus pyogenes [20]): > 16; Ratio (Streptococcus pyogenes [21]): 8; Ratio (Staphylococcus aureus [22]): 16; Ratio [23]: 4; Ratio (Staphylococcus aureus [24]): > 16

Source: ChEMBL document CHEMBL2390839, “Di-alkylated paromomycin derivatives: targeting the membranes of gram positive pathogens that cause skin infections” (Bioorg Med Chem, 2013)
